This is a sample that favours compounds with a hit; in the whole collection about 2.2% have one here.
T cruzi inh: T. cruzi replication inhibition; T. cruzi beta-gal in NIH3T3, luminescence, 90 h; inhibition, % (concentration not given with the values); 300,000 tested, 1.4% active; AID 1885;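 active = mean inhibition across valid replicates above about 55%, limit read from the data; inconclusive = mean below that limit but half or more replicates reach it; inactive = mean below it, under half of replicates reach it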;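 also: signal also drops with host cell toxicity which is not excluded here; higher percent means less beta-gal luminescence so fewer parasites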
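assay system = mouse NIH/3T3 fibroblasts infected with β-gal-expressing T. cruzi Tulahuen C4 | input = 5,000 NIH/3T3 host cells per well | buffer or medium = DMEM plus 2% FBS | timing = 3 h host attachment, then at least 90 h co-culture | measured by = GalScreen luminescence, 60 min | evaluation = luminescence reflecting intracellular parasite burden, expressed as percent inhibition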
HDAC3 inhib: blocks human histone deacetylase 3 | O15379 | recombinant HDAC3, fluorogenic peptide/trypsin coupled, fluorescence | inhibition, % at 8.3 µM | 320,000 tested, 0.15% active | AID 2718; in the data active = inhibition above about 26%, passing the limit was not always enough; inconclusive = no clear call, values can overlap the other calls
Target sequence (O15379 whole entry, looked up): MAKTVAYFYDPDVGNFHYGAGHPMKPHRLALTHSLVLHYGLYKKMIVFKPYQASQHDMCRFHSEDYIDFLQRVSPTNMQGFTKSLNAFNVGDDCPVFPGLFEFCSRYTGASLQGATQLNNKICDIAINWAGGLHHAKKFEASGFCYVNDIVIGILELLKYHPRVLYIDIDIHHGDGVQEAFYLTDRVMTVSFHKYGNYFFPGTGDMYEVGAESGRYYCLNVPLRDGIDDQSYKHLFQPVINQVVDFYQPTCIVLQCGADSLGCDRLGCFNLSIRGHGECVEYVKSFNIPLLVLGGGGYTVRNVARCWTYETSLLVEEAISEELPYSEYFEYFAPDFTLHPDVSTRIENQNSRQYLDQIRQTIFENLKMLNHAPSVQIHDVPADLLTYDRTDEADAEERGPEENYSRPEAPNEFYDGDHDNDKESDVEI
AI-2 QS modul: modulates the Vibrio harveyi AI-2 quorum sensing system | 300,000 tested, 0.4% active | activity change, % at 7.5 µM | AID 2094 | Vibrio harveyi JMH597 AI-2 luminescence/OD600 ratio, 9 h; hits give low values; strain lacks LuxN and CqsS sensors; 0 = neutral-control median; in the data active = activity change below about -75%, passing the limit was not always enough; inconclusive = no clear call, values can overlap the other calls;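 also: luminescence divided by OD600 gain over 9 h not by final OD600 alone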
PolyA inh: blocks polyadenylation in yeast reporter cells | S. cerevisiae SKY197-pL101 polyadenylation reporter, beta-gal luminescence; efflux-impaired pdr1/pdr3 knockout yeast; score 100 = 6 SD above DMSO | AID 1875 | 300,000 tested, 0.02% active | activity score, % at 12 µM;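 active = lowest replicate activity score at least 50, where 100 means six control SD above control mean; inconclusive = lowest score under 50 but half or more replicates reach 50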;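 also: yeast exposed to compound for 9 h at 30 °C; higher score means more reporter readthrough which indicates perturbed polyadenylation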
Efflux pump inh: antifungal efflux pump inhibition, Nile Red retention; S. cerevisiae Candida pump triplex; inhibition, % at 10 µM; 330,000 tested, 0.44% active;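 active = plate passing quality check with inhibition over a set limit, or well fluorescence over plate mean plus 4 SD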;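 also: Nile Red retained in pooled yeast measured as flow cytometry median fluorescence; higher means more Nile Red kept so more efflux inhibition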
Numbers stand for hits; 0 = inactive; ? = inconclusive; - = not tested or not shown.

SMILES	T cruzi inh	HDAC3 inhib	AI-2 QS modul	PolyA inh	Efflux pump inh
Clc1ccc(COC(Cn2ccnc2)c2ccc(Cl)cc2Cl)cc1 (stereo not given)	0	0	0	0	0
COC(=O)c1cccc(N=Cc2c(O)n(Cc3ccc(F)cc3)c(=O)[nH]c2=O)c1	0	0	0	0	0
NC(=O)c1cn(C2OC(CO)C(O)C2O)c2ncnc(N)c12 (stereo not given)	57.2	0	0	0	0
Cc1[nH]c2ccccc2c1C(=O)CN1CC=C(c2ccccc2)CC1	97	0	0	0	0
COC(=O)C1=C(c2ccc(OC(F)(F)F)cc2)C[C@@H]2CC[C@H]1N2C(=O)N1CCCCC1	-	0	-	-	0
CN1CCN(C(=O)COc2ccc(S(=O)(=O)Nc3ccc(F)cc3)cc2)CC1	66.3	0	0	0	0
CC1Oc2cc3c(-c4c(O)cc(O)c5c(O)c6c(cc45)OC(C)C(C)C6=O)c(O)cc(O)c3c(O)c2C(=O)C1C (stereo not given)	0	0	-89	0	0
O=c1[nH]c(=O)n(-c2ccc(Cl)cc2)c(O)c1C=Nc1ccc(S(=O)(=O)Nc2nccs2)cc1	0	0	-78	0	0
COC(=O)C(O)(c1ccc(NC(=O)Oc2ccccc2)cc1)C(F)(F)F (stereo not given)	0	0	-76	0	0
C/C(=N\N1CCN(C)CC1)c1c(O)[nH]c(=O)[nH]c1=O	0	0	0	0	0
O=C1Nc2ccc(Br)cc2C(c2ccc(Cl)cc2)=NC1O (stereo not given)	0	0	0	0	0
Cc1cc(Br)c(NC(=O)CN2CC=C(c3ccccc3)CC2)c(Br)c1	72	0	0	0	0
CNc1ccc2nc3ccccc3[n+](C)c2c1	59	0	0	0	6.0
Cc1cc([N+](=O)[O-])c(Cl)cc1NC(=O)C(C)C	0	0	0	0	0
CCN(CC)c1ccc(CN(C)CCc2ccc(OC)c(OC)c2)cc1	61	0	0	0	0
CC(=O)O[C@H]1C(=O)[C@@]2(C)C([C@H](OC(=O)c3ccccc3)[C@]3(O)C[C@H](OC(=O)[C@H](O)[C@@H](NC(=O)Cc4ccccc4)c4ccccc4)C(C)=C1C3(C)C)[C@]1(OC(C)=O)CO[C@@H]1C[C@@H]2O (stereo not given in full)	0	0	0	0	0
Cc1cc([N+](=O)[O-])c2ccccc2[n+]1[O-]	78.8	0	0	0	0
COC(=O)C(O)(c1ccc(NC(=S)NC(=O)c2ccccc2)cc1)C(F)(F)F (stereo not given)	0	0	0	0	0
CCN(CC)CCCN=C(C)c1c(O)n(C2CCCCC2)c(=O)[nH]c1=O	65	0	0	0	0
CCCCCn1c(=O)c(C(=O)Nc2ccccc2S(N)(=O)=O)c(O)c2ccccc21	68.6	0	0	0	0
CC(C#N)CCC#N (stereo not given)	-	0	-	-	0
CC(=O)O[C@@]12CO[C@@H]1C[C@H](O)[C@@]1(C)C(=O)[C@H](O)C3=C(C)[C@@H](OC(=O)[C@H](O)[C@@H](NC(=O)c4ccccc4)c4ccccc4)C[C@@](O)([C@@H](OC(=O)c4ccccc4)C12)C3(C)C (stereo not given in full)	55	0	0	0	0
CCN(CC)S(=O)(=O)c1ccc(N=Cc2c(O)n(-c3ccccc3)c(=O)[nH]c2=O)cc1	0	0	0	0	0
C[n+]1c2ccccc2nc2ccc(NCCO)cc21	0	0	0	0	1.8
C[C@]12CC[C@@H](O)CC1=CC(=O)C1C2CC[C@]2(C)C(=O)CCC12 (stereo not given in full)	-	0	-	-	0
SMILES	T cruzi inh	HDAC3 inhib	AI-2 QS modul	PolyA inh	Efflux pump inh
Cc1cc(OCC(=O)N[C@H](C(=O)O)c2ccccc2)c2c3c(c(=O)oc2c1)CCC3	0	0	0	0	0
Cc1ccc(CN2CCN(Cc3ccccc3)CC2)cc1	59	0	0	0	0
CCN1CCN(C(=O)COc2ccc(S(=O)(=O)NC(C)C)cc2)CC1	0	0	0	0	0
Cc1ccc(-c2cc(-c3ccccc3)cc(-c3ccccc3)[n+]2-c2ccc(C(=O)O)cc2)cc1	0	0	0	0	0
COc1ccccc1CN1CCCC(C(=O)c2ccccc2SC)C1 (stereo not given)	60.2	0	0	0	0
CNc1cc(Cl)c2nonc2c1[N+](=O)[O-]	0	-	-90	0	-
COC(=O)C1=C(c2ccc(C(C)=O)cc2)C[C@@H]2CC[C@H]1N2C(=O)NCCO	-	0	-	-	0
CN1CC=C(/C=C/c2ccc(-c3ccccc3)cc2)CC1	70	0	0	0	0
CCC(=NCCCN(CC)CC)c1c(O)n(C2CCCCC2)c(=O)[nH]c1=O	66	0	0	0	0
Oc1ccc2c3c1O[C@H]1c4oc5ccccc5c4C[C@@]4(O)[C@@H](C2)N(CC2CC2)CC[C@]314	0	0	0	0	0
COc1ccc2c(c1OC)CN1CCc3cc4c(cc3[C@H]1C2)OCO4	-	0	-	-	0
Clc1ccc(CO/N=C(\Cn2ccnc2)c2ccc(Cl)cc2Cl)c(Cl)c1	67.8	0	0	0	0
CCn1nc(-c2ccccc2)nc2c(=O)n(C)c(=O)nc1-2	0	0	-93	0	0
Cc1ccsc1C(=O)C1CCCN(Cc2ccn[nH]2)C1 (stereo not given)	0	0	0	0	0
COC(=O)c1ccc(NC(=O)CSc2nc3ccc(N4C(=O)C5C6C=CC(C6)C5C4=O)cc3s2)cc1 (stereo not given)	0	0	0	0	0
COc1ccccc1CCNC1CCC(C(C)(C)C)CC1 (stereo not given)	59	0	0	0	0
Nc1c(C(=O)NCc2ccco2)c2nc3ccccc3nc2n1CCN1CCCCC1	69.0	0	0	0	0
CCOC(=O)c1c(-n2c(C)cc(/C=C3\C(=O)NC(=O)N(C)C3=O)c2C)sc2c1CCCC2	0	0	0	0	0
Cc1ccccc1[N+](=O)[O-]	-	0	-	-	0
COc1ccc(-c2nc3ccccc3c(=O)n2-c2ccc(OC)cc2)cc1	0	0	0	0	0
OCCNc1c2c(nc3ccccc13)CCCC2	0	0	0	0	0
Cc1cc(OCC(=O)N2CCN(CC(=O)N3CCOCC3)CC2)c(C(C)C)cc1Cl	-	0	-	-	0
COC(=O)C1=C(c2cccc(C#N)c2)C[C@@H]2CC[C@H]1N2C(=O)NCCCOC(C)C	-	0	-	-	0
COc1ccc(-c2cc(-c3ccccc3)[n+](C)c(-c3ccccc3)c2)cc1	55.2	0	0	0	0
CC(C)CNC(=O)/C=C/C=C/CCCCCC/C=C/c1ccc2c(c1)OCO2	-	-	-	-	0

From PubChem BioAssay
